SENP8 block-1 – inhibitors of human SENP8 protease; 360,000 tested, 0.64% active; recombinant SENP8, Nedd8 substrate fluorescence; inhibition, % at 20 µM; in the data active = inhibition mostly above about 40%, no sharp cut-off; inactive = mostly below about 27%
SENP8 block-2 – blocks the human protease SENP8. Q96LD8. purified SENP8, Z-RLRGG-aminoluciferin cleavage, luminescence. inhibition, % at 10 µM. 330,000 tested, 1.2% active. AID 2540; in the data active = inhibition above about 50%
UCH37 DUB inh – human UCH37 deubiquitinating enzyme inhibition | Q9Y5K5 | purified proteasome/UCH37, Ub-AMC cleavage fluorescence | inhibition, % (test concentration not listed) | 330,000 tested, 0.33% active | AID 588478;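 active = mean inhibition over replicate wells above about 20%, limit read from the data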;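 also: 0% = compound-free wells with enzyme and 100% = wells lacking proteasome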
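assay system = human UCH37 enzyme supplied as purified proteasome complex | amount = proteasome at 0.15 nM in the dispensed enzyme solution | schedule = 30 min compound-proteasome preincubation then 25 min substrate reaction, room temperature | measured by = fluorescence, ex 355 nm, em 460 nm | benchmarks = no-proteasome wells (full inhibition) and compound-free wells (no inhibition)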
SENP1 FRET inh – SENP1 (human) catalytic domain inhibition; 360,000 tested, 0.21% active; inhibition, % at 10 µM; AID 624204; recombinant SENP1 catalytic domain, CyPet-SUMO1-YPet FRET cleavage; Q9P0U3;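 active = inhibition at least 30% at 10 µM, raw YFP signal under a set limit, fluorescence ratio 0.5 to 1.5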;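 also: 0% = enzyme with DMSO and 100% = no enzyme wells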
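Test system: human SENP1 catalytic domain; medium: Tris pH 8 buffer plus EDTA, NaCl, BME, BSA, NP40, catalase; incubation: 50 min reaction at room temperature; technique: FRET, CFP and YFP emission; controls: no-enzyme low control and enzyme-plus-DMSO high control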
SENP6 inh – SENP6 protease inhibition; AID 2599; Q9GZR1; Recombinant SENP6 catalytic domain, aminoluciferin luminescence; 330,000 tested, 1.8% active; inhibition, % at 10 µM;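 active = inhibition above about 50% at the single tested dose, limit read from the data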;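 also: plate controls were DMSO wells with enzyme for no effect and DMSO wells lacking enzyme for full effect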
SENP7 inh – inhibitors of human SENP7 protease; Q9BQF6; recombinant SENP7, Z-RLRGG-aminoluciferin luminescence, 40 min; inhibition, % at 5 µM; 330,000 tested, 1.5% active;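 active = inhibition above about 50% at the single test dose, limit read from the data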;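 also: plate controls were DMSO with enzyme for no effect and no enzyme buffer wells for full effect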
Target sequence (Q9BQF6 706-1050 limits assumed): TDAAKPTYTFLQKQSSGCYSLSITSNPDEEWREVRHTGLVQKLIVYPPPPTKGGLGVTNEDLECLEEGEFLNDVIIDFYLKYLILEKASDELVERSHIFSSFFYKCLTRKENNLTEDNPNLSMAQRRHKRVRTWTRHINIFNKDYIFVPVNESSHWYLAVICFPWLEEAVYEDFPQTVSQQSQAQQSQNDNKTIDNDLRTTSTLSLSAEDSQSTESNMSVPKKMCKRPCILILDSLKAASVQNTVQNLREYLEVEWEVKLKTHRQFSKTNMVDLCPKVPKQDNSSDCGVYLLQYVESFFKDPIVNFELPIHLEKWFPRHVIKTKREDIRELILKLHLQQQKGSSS
SENP8 confirm – confirmation of human SENP8 protease inhibitors; 6,200 tested, 40% active; shares compounds with SENP7 inh; Recombinant SENP8, Z-RLRGG-aminoluciferin luminescence, 60 min; AID 488912; inhibition, % at 12.5 µM;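 active = mean inhibition across replicates above about 50%, limit read from the data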
SENP6 confirm – human SENP6 inhibition, confirmed; AID 488915; recombinant SENP6, Z-RLRGG-aminoluciferin luminescence; 6,200 tested, 58% active; shares compounds with SENP7 inh; inhibition, % at 12.5 µM
SENP7 confirm – human SENP7 inhibition, confirmed. shares compounds with SENP7 inh. recombinant SENP7, Z-RLRGG-aminoluciferin luminescence, 40 min. inhibition, % at 12.5 µM. 6,200 tested, 69% active
Casp3 SENP sel – inhibits human caspase-3 in SENP selectivity test; shares compounds with SENP7 inh; purified caspase-3, Z-DEVD-aminoluciferin luminescence, 60 min; inhibition, % at 12.5 µM; 6,200 tested, 60% active; AID 488918;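 active = mean inhibition above about 50%, limit read from the data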;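 also: plate controls were enzyme with DMSO for no effect and wells without caspase-3 for full effect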
Target sequence (P42574 28-227 limits assumed): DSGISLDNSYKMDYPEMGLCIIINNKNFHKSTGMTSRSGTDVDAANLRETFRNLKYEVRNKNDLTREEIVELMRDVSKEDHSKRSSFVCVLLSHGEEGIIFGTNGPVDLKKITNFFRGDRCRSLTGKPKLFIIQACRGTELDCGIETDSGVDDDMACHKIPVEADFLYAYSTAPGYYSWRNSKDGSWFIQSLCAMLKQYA
SENP luc ctr – interferes with luciferase luminescence in SENP counter-screen. 6,200 tested, 39% active. inhibition, % at 12.5 µM. Pre-incubated SENP8/Z-RLRGG-aminoluciferin, luciferase luminescence interference. AID 488919. shares compounds with SENP7 inh;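 active = mean inhibition above about 50% when retested at one dose, limit read from the data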;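 also: plate controls were DMSO wells with completed reaction for no effect and substrate without enzyme for full effect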
An asterisk follows results filed as active; i = inactive; . = no result shown. Hits are enriched below; roughly 2.6% of the tested compounds scored in any of these assays.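 The calls were made as follows, unless noted: active = mean inhibition above about 50% in the one-dose retest (limit read from the data); inactive = the rest.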

SMILES	SENP8 block-1	SENP8 block-2	UCH37 DUB inh	SENP1 FRET inh	SENP6 inh	SENP7 inh	SENP8 confirm	SENP6 confirm	SENP7 confirm	Casp3 SENP sel	SENP luc ctr
N#Cc1ccc(NC(=O)c2cc(-c3cccs3)on2)cc1	-33.4	1.8	-4.9	0.7	57.8*	7.7	-23.6	-18.0	-12.0	-11.3	-8.3
O=C(O)CCC(=O)N1CN2CN(C(=O)CCC(=O)O)CC([N+](=O)[O-])(C2)C1	19.2	-2.0	1.2	3.0	-15.4	3.2	.	.	.	.	.
Cc1ccc(-c2nc(-c3cccnc3)no2)cc1	26.4	66.5*	3.8	0.2	81.0*	82.2*	71.8*	81.4*	97.6*	86.1*	66.8*
O=C1CCCC(=NNC(=O)c2cc3ccccc3cc2O)C1	-191.8	88.8*	8.5	-26.4	89.9*	88.3*	89.1*	91.7*	100.6*	93.3*	88.0*
O=C(NN=Cc1ccccn1)c1cc(-c2ccc(Cl)cc2)nc2ccccc12	.	.	0.4	.	.	.	.	.	.	.	.
Cc1ccnc(Nc2nc(-c3ccc(F)cc3)cs2)c1	-2.3	20.0	3.8	-3.6	62.6*	39.3	16.6	44.2	75.7*	18.5	10.7
Cn1cccc1-c1nc2ccc([N+](=O)[O-])cc2[nH]1	-10.2	46.0	7.0	9.1	61.9*	57.5*	51.3*	51.7*	84.8*	61.6*	61.7*
COc1ccc(NC(=O)Nc2cccs2)cc1OC	-1.6	-2.3	1.3	-1.6	-4.5	13.7	.	.	.	.	.
COC(=O)c1nn(-c2ccc3c(c2)OCO3)cc1O	-265.0	48.3	-49.2	-2.8	72.3*	78.6*	67.2*	64.1*	89.8*	90.9*	72.4*
Cc1ccc(-c2nc(-c3ccccc3)no2)cc1	6.1	96.3*	-0.7	-1.2	63.1*	98.1*	77.6*	86.4*	94.7*	90.9*	50.4*
CCN(CC)c1ccc(C=NNC(=O)c2cccc(S(=O)(=O)Nc3ccccc3OC)c2)c(O)c1	.	.	-9.9	.	.	.	.	.	.	.	.
CCc1ccc(C(=O)COC(=O)c2nn(C)c(=O)c3ccccc23)cc1	12.3	-19.3	1.8	0.5	1.8	-2.7	.	.	.	.	.
O=C1c2ccccc2C(=O)C1(CO)c1ccc(OC(F)F)cc1	11.8	94.0*	5.6	1.0	94.0*	2.6	4.4	97.5*	102.7*	95.5*	57.4*
COc1cccc(/C(C)=N/N=C(\C)c2cccc(OC)c2)c1	13.1	61.4*	.	2.2	80.9*	66.1*	43.1	56.1*	85.3*	54.9*	40.9
Cc1ccc(N2Cc3ccccc3C2=O)cc1	-18.7	88.5*	0.1	3.5	92.7*	94.0*	90.9*	93.1*	101.0*	95.4*	54.0*
O=C1c2ccccc2C(=O)N1CCOc1ccccc1Cl	8.9	37.4	2.3	0.6	51.5*	59.0*	31.7	47.9	78.4*	47.3	56.5*
COc1ccc2nc(NC(=O)c3ccccc3[N+](=O)[O-])sc2c1	15.2	0.7	3.2	-0.4	11.7	-1.2	.	.	.	.	.
CC(=O)n1cc(C=NNC(=O)c2sc(C)nc2C)c2ccccc21	.	.	3.6	.	.	.	.	.	.	.	.
Cc1ccc(S(=O)(=O)CCSc2cccc(C(=O)Nc3ccccc3C(=O)O)c2)cc1	8.1	65.0*	24.8*	0.2	87.9*	-1.8	-19.8	75.7*	92.3*	59.6*	84.6*
Oc1ccc(/C=N/N=C/c2ccc(O)c(O)c2)cc1O	39.1	1.6	.	2.9	5.8	1.7	.	.	.	.	.
O=C(COc1ccc(S(=O)(=O)N2CCOCC2)cc1)N1CCc2ccccc2C1	18.7	4.7	2.0	2.4	-2.5	2.8	.	.	.	.	.
Fc1cccc(/C=N/Nc2nccnc2Cl)c1	-220.4	92.9*	.	-1.5	97.1*	98.9*	95.7*	96.4*	102.4*	98.4*	96.4*
O=c1oc(CCCO)cc2ccc(/C=C/c3cccc([N+](=O)[O-])c3)cc12	-24.1	1.9	0.8	-3.9	21.5	61.2*	7.9	16.8	30.5	29.5	4.0
O=C(NN=Cc1cccc(Br)c1)c1ccc(Br)cc1	.	.	1.4	.	.	.	.	.	.	.	.
NC(=O)C1CCN(c2oc(-c3ccccc3F)nc2S(=O)(=O)c2ccc(Cl)cc2)CC1	13.9	-3.5	6.1	0.1	0.8	-2.0	.	.	.	.	.
SMILES	SENP8 block-1	SENP8 block-2	UCH37 DUB inh	SENP1 FRET inh	SENP6 inh	SENP7 inh	SENP8 confirm	SENP6 confirm	SENP7 confirm	Casp3 SENP sel	SENP luc ctr
COc1ccc(OC(=O)c2cc3ccccc3o2)cc1	13.9	-54.4	1.0	3.8	60.8*	70.7*	11.8	28.8	88.9*	35.4	19.6
CCOC(=O)C(C#N)=NNc1c(S(=O)(=O)Cc2ccco2)csc1C(=O)OC	.	.	8.5	.	.	.	.	.	.	.	.
CN(C)S(=O)(=O)Oc1cccc(C(=O)Nc2cccc(Cl)c2)c1	9.7	76.1*	5.1	1.0	50.6*	88.5*	85.1*	85.2*	96.7*	69.0*	74.8*
COc1ccc(C)cc1Nc1n[n+](-c2ccccc2)c(-c2ccc(SC)cc2)s1	-10.7	60.2*	3.1	0.9	68.9*	13.9	4.6	66.3*	89.0*	77.9*	70.3*
Cc1cc(C)nc(N/N=C/c2sccc2C)n1	2.0	4.6	.	0.0	-14.5	4.6	.	.	.	.	.
O=c1[nH]c2ccccc2nc1/C=C/c1ccccc1	-395.1	56.0*	-98.4	-21.0	10.3	56.3*	14.4	27.0	49.1	41.6	16.1
O=C(Nc1nc2c(F)cc(F)cc2s1)c1ccc([N+](=O)[O-])o1	5.7	69.3*	5.8	-8.6	72.6*	32.4	-23.9	-12.9	-2.9	-4.7	-2.8
O=C(Nc1ccc(Cl)cc1)Nc1cccc(C(=O)O)c1	13.7	94.9*	-1.4	2.6	94.9*	96.8*	98.8*	99.2*	103.5*	86.7*	98.2*
Oc1ccccc1O	11.8	13.7	3.1	-4.3	-14.0	-5.2	.	.	.	.	.
Cc1occc1C(=O)N/N=C/c1ccc(N(C)C)cc1	-449.7	96.4*	.	-6.3	96.1*	97.9*	10.8	100.2*	103.6*	99.1*	98.0*
O=c1cc(NCCO)c2ccccc2o1	9.0	-1.4	4.7	-1.1	-16.8	-1.5	.	.	.	.	.
Cc1nc2ccc(C(=O)NN=Cc3cc([N+](=O)[O-])ccc3O)cc2[nH]1	.	.	0.9	.	.	.	.	.	.	.	.
